From ChEMBL document CHEMBL1759995, “Potential CRF1R PET imaging agents: N-fluoroalkyl-8-(6-methoxy-2-methylpyridin-3-yl)-2,7-dimethyl-N-alkylpyrazolo[1,5-a][1,3,5]triazin-4-amines” (Bioorg Med Chem Lett, 2011)

Columns and labels:
[1] = biological target: T1, Corticotropin-releasing factor receptor 1 (Rattus norvegicus, UniProt P35353); test: Displacement of [125I]-o-CRF from CRF1 receptor in rat frontal cortex by rapid filtration technique; type: tissue-based
T1 sequence (P35353 whole entry): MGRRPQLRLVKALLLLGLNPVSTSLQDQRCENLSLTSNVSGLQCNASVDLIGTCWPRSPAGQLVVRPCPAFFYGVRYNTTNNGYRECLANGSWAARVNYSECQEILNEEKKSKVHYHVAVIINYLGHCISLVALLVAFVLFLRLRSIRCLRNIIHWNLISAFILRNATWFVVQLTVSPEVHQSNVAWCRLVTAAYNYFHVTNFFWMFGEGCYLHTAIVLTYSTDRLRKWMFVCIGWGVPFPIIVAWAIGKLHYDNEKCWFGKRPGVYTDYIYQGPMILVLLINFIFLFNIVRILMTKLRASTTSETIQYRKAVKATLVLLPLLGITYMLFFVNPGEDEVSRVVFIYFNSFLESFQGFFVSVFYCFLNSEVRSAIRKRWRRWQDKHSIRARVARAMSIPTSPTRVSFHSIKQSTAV
Procedure, shortened: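 Frozen rat frontal cortex homogenized in 50 mM HEPES (pH 7.0 at 23 °C) with MgCl2, EGTA, protease inhibitors, 0.005% Triton X-100, bacitracin and 0.1% ovalbumin; pellet washed twice by centrifugation at 32,000 g. Membranes (25 µg/well) incubated with 150 pM 125I-o-CRF and compounds 2 h at 21 °C. Bound ligand captured on PEI-treated GF/B filters, washed with ice-cold PBS/0.01% Triton. IC50 from inhibition of specific binding.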

[2] = Lipophilicity, log D of the compound in octanol-phosphate buffer at pH 7.4 by Shake flask method; type: physicochemical
Procedure, shortened: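 Shake-flask partitioning between 25 mM phosphate buffer (pH 7.4) and octanol, both pre-saturated by mixing and standing overnight. A 1.0 mg sample dissolved in 1 mL octanol and added to 50 mL octanol-saturated buffer.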

Compound	IC50 [1]	logD [2]
COCCN(CCCF)c1nc(C)nc2c(-c3ccc(OC)nc3)c(C)nn12	35 nM	3.4
COCCN(CCCF)c1nc(C)nc2c(-c3cnc(OC)nc3)c(C)nn12	390 nM	3.2
COCCN(CCCF)c1nc(C)nc2c(-c3cnc(OC)nc3OC)c(C)nn12	> 10000 nM	1.8
CCN(CCF)c1nc(C)nc2c(-c3ccc(OC)nc3C)c(C)nn12	5.8 nM	4.5
COCCN(CCF)c1nc(C)nc2c(-c3ccc(OC)nc3C)c(C)nn12	5.5 nM	4.6

Results, then the compound that gave them:

IC50 [1]	logD [2]	Compound
1.9 nM	4.1	COCCN(CCCF)c1nc(C)nc2c(-c3ccc(OC)nc3C)c(C)nn12
6.5 nM	3.5	COc1ccc(-c2c(C)nn3c(N(CCC#N)CCCF)nc(C)nc23)c(C)n1
1.6 nM	4.8	CCN(CCCF)c1nc(C)nc2c(-c3ccc(OC)nc3C)c(C)nn12
